Measurements reported in ChEMBL document CHEMBL1130380, “Studies on selection blockers. 5. Design, synthesis, and biological profile of sialyl Lewis x mimetics based on modified serine-glutamic acid dipeptides” (J Med Chem, 1997).

Legend:
[1] = target: T1, P-selectin (Mus musculus, UniProt Q01102); test: Blocking activity using seletin-IgG chimeras in a Selectin P competitive binding assay.
T1 sequence (Q01102 whole entry): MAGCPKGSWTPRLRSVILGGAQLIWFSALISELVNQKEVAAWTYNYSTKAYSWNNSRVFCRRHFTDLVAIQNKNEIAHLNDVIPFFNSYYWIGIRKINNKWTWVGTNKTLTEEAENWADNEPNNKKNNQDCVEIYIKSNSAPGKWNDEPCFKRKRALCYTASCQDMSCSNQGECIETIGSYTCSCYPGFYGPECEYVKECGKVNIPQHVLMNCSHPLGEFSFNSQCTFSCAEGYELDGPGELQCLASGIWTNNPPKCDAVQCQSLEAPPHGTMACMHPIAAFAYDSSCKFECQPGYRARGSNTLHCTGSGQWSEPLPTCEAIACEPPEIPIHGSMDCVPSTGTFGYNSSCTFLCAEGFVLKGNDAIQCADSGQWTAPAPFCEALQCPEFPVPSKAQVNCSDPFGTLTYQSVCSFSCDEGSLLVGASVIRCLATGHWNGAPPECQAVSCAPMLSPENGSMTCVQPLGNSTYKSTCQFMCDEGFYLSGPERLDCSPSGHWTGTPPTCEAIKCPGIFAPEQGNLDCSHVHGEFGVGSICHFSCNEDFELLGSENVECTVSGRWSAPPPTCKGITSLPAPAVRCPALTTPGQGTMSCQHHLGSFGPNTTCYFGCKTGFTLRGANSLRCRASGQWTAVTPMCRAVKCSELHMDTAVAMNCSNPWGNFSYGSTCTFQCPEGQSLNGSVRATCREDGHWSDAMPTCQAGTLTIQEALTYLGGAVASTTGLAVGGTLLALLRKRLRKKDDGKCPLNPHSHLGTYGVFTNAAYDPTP
In short: (§1)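 Selectin-Ig fusion protein is premixed for 30 min at room temperature with biotin-anti-human IgG (Fc) and streptavidin-alkaline phosphatase (each 1:500 in 1% BSA-PBS). The complex is preincubated 30 min with test compound (final 100, 25, 6.25, 1.56 µM; 10 mM water stock). It is then bound 45 min at 37 °C to wells coated with sLex-pentaceramide and blocked with 5% BSA. Read-out is p-nitrophenylphosphate absorbance, expressed as % binding versus controls.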

[2] = target: T2, L-selectin (Mus musculus, UniProt P18337); test: Blocking activity using seletin-IgG chimeras in a Selectin L competitive binding assay.; in short: as §1
T2 sequence (P18337 whole entry): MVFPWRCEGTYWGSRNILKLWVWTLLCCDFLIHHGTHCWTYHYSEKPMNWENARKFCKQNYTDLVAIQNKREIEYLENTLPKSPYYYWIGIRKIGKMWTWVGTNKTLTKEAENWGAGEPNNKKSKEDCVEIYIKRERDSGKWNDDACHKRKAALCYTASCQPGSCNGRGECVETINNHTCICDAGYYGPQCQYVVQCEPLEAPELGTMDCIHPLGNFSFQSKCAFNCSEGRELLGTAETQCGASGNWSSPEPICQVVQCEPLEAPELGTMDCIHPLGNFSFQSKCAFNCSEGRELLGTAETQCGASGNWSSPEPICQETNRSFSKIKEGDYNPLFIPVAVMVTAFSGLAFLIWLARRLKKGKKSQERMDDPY

[3] = target: T3, E-selectin (Mus musculus, UniProt Q00690); test: In vitro inhibitory activity against Selectin E-sialyl Lewis X (sLex) binding
T3 sequence (Q00690 whole entry): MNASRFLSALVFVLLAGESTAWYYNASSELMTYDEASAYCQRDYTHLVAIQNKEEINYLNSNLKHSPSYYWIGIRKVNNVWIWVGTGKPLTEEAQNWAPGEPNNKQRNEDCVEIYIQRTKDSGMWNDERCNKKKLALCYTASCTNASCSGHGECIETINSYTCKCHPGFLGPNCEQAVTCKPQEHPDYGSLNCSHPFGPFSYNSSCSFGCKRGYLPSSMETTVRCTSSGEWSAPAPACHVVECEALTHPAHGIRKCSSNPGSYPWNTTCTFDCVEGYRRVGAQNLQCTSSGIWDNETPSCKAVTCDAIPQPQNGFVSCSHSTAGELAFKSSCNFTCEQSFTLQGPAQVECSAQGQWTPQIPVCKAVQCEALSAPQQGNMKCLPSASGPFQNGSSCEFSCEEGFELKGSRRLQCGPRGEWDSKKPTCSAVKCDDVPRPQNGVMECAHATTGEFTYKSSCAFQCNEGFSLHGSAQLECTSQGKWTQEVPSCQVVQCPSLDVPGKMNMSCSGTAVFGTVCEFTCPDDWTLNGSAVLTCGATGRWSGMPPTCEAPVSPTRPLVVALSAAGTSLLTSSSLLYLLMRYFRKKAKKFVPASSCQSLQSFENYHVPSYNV
In short: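 sLex-pentaceramide (100 pmol/well) dried onto wells, blocked with 5% BSA-PBS 1 h RT. E-selectin-Ig fusion premixed 30 min RT with biotin-anti-human IgG(Fc)/streptavidin-alkaline phosphatase. Compounds (water stock 10 mM; final 100, 25, 6.25, 1.56 µM) preincubated with complex 30 min RT, then added to wells 45 min at 37 °C. Read-out: p-nitrophenylphosphate in diethanolamine pH 9.8; % binding versus no-compound control, background without selectin-Ig.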

[4] = target: T2, L-selectin; test: Blocking activity using selectin-IgG chimeras in a Selectin L competitive binding assay.; in short: as §1
[5] = target: T1, P-selectin; test: Blocking activity using selectin-IgG chimeras in a Selectin P competitive binding assay.; in short: as §1

Compound | IC50 [1] [µM] | IC50 [2] [µM] | IC50 [3] [µM] | IC50 [4] [µM] | IC50 [5] [µM]
CCCCCCCCCCCCCCC(CCCCCCCCCCCCCC)CO[C@@H]1O[C@H](CO)[C@@H](O[C@@H]2O[C@H](CO)[C@H](O)[C@H](OS(=O)(=O)O)[C@H]2O)[C@H](O[C@@H]2O[C@@H](C)[C@@H](O)[C@@H](O)[C@@H]2O)[C@H]1O | 100 | 30 | 280 |  | 
CCCCCCCCCCCCCCC(CCCCCCCCCCCCCC)C(=O)N[C@@H](CO[C@@H]1O[C@@H](C)[C@@H](O)[C@H](O)[C@@H]1O)C(=O)N[C@@H](CCC(=O)O)C(=O)NC | 2.1 | 18 | > 1000 |  | 
CCCCCCCCCCCCCCC(CCCCCCCCCCCCCC)C(=O)N[C@H](CO[C@@H]1O[C@@H](C)[C@@H](O)[C@H](O)[C@@H]1O)C(=O)N[C@H](CCC(=O)O)C(=O)NC |  |  | > 1000 | 39 | 1.9

Further molecules by falling IC50 [3], results first:

IC50 [1] [µM] | IC50 [2] [µM] | IC50 [3] [µM] | IC50 [4] [µM] | IC50 [5] [µM] | Compound
> 1000 | > 1000 | 600 |  |  | CC(=O)N[C@H]1[C@H]([C@H](O)[C@H](O)CO)O[C@@](O[C@H]2[C@@H](O)[C@@H](CO)O[C@@H](O[C@@H]([C@H](O[C@@H]3O[C@@H](C)[C@@H](O)[C@@H](O)[C@@H]3O)[C@H](C=O)NC(C)=O)[C@H](O)CO)[C@@H]2O)(C(=O)O)C[C@@H]1O [SIALYL LEWIS X]
0.5 | 6 | 13 |  |  | CCCCCCCCCCCCCCC(CCCCCCCCCCCCCC)C(=O)N[C@H](CO[C@@H]1O[C@@H](C)[C@@H](O)[C@H](O)[C@@H]1O)C(=O)N[C@@H](CCC(=O)O)C(=O)NC
0.7 | 9.4 | 5.5 |  |  | CCCCCCCCCCCCCCC(CCCCCCCCCCCCCC)C(=O)N[C@@H](CO[C@@H]1O[C@@H](C)[C@@H](O)[C@H](O)[C@@H]1O)C(=O)N[C@H](CCC(=O)O)C(=O)NC
